Activity calls are given as the source filed them. The calls are words filed in the database; no cut-off is given here.
Assays:
NCI-H460 = assay: Antiproliferative activity against human NCI-H460 cells after 72 hrs; conditions: NCI-H460, 72 h
HL-60 = assay: Antiproliferative activity against human HL60 cells after 72 hrs by trypan blue test; assay type: functional, cell-based; conditions: HL-60, 72 h
Method in brief: (§1)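 HeLa (Ham's F-12, 10% heat-inactivated FCS) or HL-60 (RPMI 1640, 15% heat-inactivated FCS), both with penicillin/streptomycin/amphotericin; 4 · 10⁴ cells/well seeded in duplicate, 72 h drug exposure. Viability by Trypan blue; IC50 = concentration giving 50% reduction in cell number versus untreated controls.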

Homo sapiens [1] = species on record: Homo sapiens; assay: Inhibition of human recombinant topoisomerase 2 assessed as relaxation of supercoiled pBR322 plasmid DNA at 10 to 50 uM
HeLa [2] = assay: Antiproliferative activity against human HeLa cells after 72 hrs by trypan blue test; assay type: functional, cell-based
Method in brief: as §1

Homo sapiens [3] = species on record: Homo sapiens; assay: Inhibition of human recombinant topoisomerase 2 assessed as relaxation of supercoiled pBR322 plasmid DNA at 50 uM
HeLa [4] = assay: Induction of apoptosis in human HeLa cells assessed as DNA fragmentation at 100 uM after 24 hrs; assay type: functional, cell-based
Method in brief: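 HeLa cells (5 · 10⁵) incubated 24 h at 37 °C, medium replaced, test agent added; solvent-only controls. After 24 h, DNA extracted, dissolved in TE (10 mM Tris pH 8, 1 mM EDTA), run on 1% agarose, ethidium bromide-stained and imaged under UV; cisplatin as positive control.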

SMILES	IC50 (NCI-H460) [µM]	IC50 (HL-60) [µM]	Activity (Homo sapiens [1])	IC50 (HeLa [2]) [µM]	Activity (Homo sapiens [3])	Activity (HeLa [4])
Cn1cc2c3c1C(=O)C(NCCc1c[nH]c4ccc(O)cc14)=CC3=NCC2	> 40					
Cn1cc2c3c1C(=O)C(NCc1ccccc1)=CC3=NCC2	> 40					
COc1cc2c3c(cn(C=O)c3c1OC)CCN2C=O	> 60					
COc1ccc(CCNC2=CC3=NCCc4cn(C)c(c43)C2=O)cc1	> 40					
COc1ccc2[nH]cc(CCNC3=CC4=NCCc5cn(C)c(c54)C3=O)c2c1	8.8					
COc1cc2c3c(cn(C)c3c1OC)CCN2	> 60					
COc1cc2c3c(cn(C)c3c1OC)CCN2C=O	> 60					
Cn1cc2c3c1C(=O)C1=C(NCCS1)C3=NCC2	0.96	2.7	Active	1.9		
Cn1cc2c3c1C(=O)C(NCCc1c[nH]c4ccccc14)=CC3=NCC2	2.12	7.8		4.1	Active	Active
C[C@H](NC1=CC2=NCCc3cn(C)c(c32)C1=O)c1ccccc1	23					
COc1cc2c3c(c[nH]c3c1OC)CCN2C=O	> 60					
Cn1cc2c3c1C(=O)C1=C(C3=NCC2)C2(C=CC(=O)C=C2)CCN1	6.2	3.1		5.5		Active
Cn1cc2c3c1C(=O)C(NCCc1ccc(O)cc1)=CC3=NCC2 [MAKALUVAMINE K]	10.8	6.9		4.9		Active
COc1cc2c3c(c1OC)N(C=O)C(OC)C3CCN2C=O (stereo not drawn)	7.7	> 20		> 20		
COc1cc(NS(C)(=O)=O)ccc1Nc1c2ccccc2nc2ccccc12 [AMSACRINE]		0.0051		0.012		
COc1cccc2c1C(=O)c1c(O)c3c(c(O)c1C2=O)C[C@@](O)(C(=O)CO)C[C@@H]3O[C@H]1C[C@H](N)[C@H](O)[C@H](C)O1 [DOXORUBICIN]	0.028					
COC1=CC2=NCCc3cn(C)c(c32)C1=O	9	> 20		> 20		
Cn1cc2c3c1C(=O)C(NCCc1c[nH]c4ccc(F)cc14)=CC3=NCC2	5.5	> 20		> 20		

— ChEMBL document CHEMBL1142288, “Synthesis and biological evaluation of pyrroloiminoquinone derivatives” (Bioorg Med Chem, 2008)
